From ChEMBL document CHEMBL1811781, “Arthrinins A-D: novel diterpenoids and further constituents from the sponge derived fungus Arthrinium sp” (Bioorg Med Chem, 2011) come the findings set out here.

Experiment [1] concerns the target Insulin-like growth factor 1 receptor (Homo sapiens, UniProt P08069). Nature of the experiment: Inhibition of recombinant IGF1-R assessed as 33Pi incorporation after 60 mins by scintillation counting. An outline of the steps: (§1)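 Tyrosine kinases assayed on poly(Glu,Tyr) in 70 mM HEPES-NaOH pH 7.5, 3 mM MgCl2, 3 mM MnCl2, orthovanadate, 1.2 mM DTT, PEG, 1 µM [γ-33P]-ATP; 30 °C for 60 min, then 2% H3PO4 stop, saline wash, 33Pi scintillation. IC50 derived from residual activity at 10 concentrations in singlicate.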

For experiment [2], the target named is Tyrosine-protein kinase receptor UFO (Homo sapiens) (UniProt P30530). Nature of the experiment: (§2) Inhibition of recombinant AXL assessed as 33Pi incorporation after 60 mins by scintillation counting. An outline of the steps: as §1
Experiment [3] has as its target Serine/threonine-protein kinase pim-1 (Homo sapiens, UniProt P11309). Nature of the experiment: Inhibition of recombinant PIM1 assessed as 33Pi incorporation after 60 mins by scintillation counting. An outline of the steps:
(§3)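 Recombinant kinase with GSK3(14-27) substrate in 70 mM HEPES-NaOH pH 7.5, 3 mM MgCl2, 3 mM MnCl2, Na-orthovanadate, 1.2 mM DTT, PEG, 1 µM [γ-33P]-ATP. Incubated 30 °C, 60 min, stopped with 2% H3PO4, washed with 0.9% NaCl, 33Pi counted. IC50 from residual activity over 10 concentrations in singlicate.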

For experiment [4], the target named is RAC-alpha serine/threonine-protein kinase (Homo sapiens, UniProt P31749). Nature of the experiment: Inhibition of recombinant AKT1 assessed as 33Pi incorporation after 60 mins by scintillation counting. The gist of the method: as §3
RAC-alpha serine/threonine-protein kinase, sequence (P31749 whole entry): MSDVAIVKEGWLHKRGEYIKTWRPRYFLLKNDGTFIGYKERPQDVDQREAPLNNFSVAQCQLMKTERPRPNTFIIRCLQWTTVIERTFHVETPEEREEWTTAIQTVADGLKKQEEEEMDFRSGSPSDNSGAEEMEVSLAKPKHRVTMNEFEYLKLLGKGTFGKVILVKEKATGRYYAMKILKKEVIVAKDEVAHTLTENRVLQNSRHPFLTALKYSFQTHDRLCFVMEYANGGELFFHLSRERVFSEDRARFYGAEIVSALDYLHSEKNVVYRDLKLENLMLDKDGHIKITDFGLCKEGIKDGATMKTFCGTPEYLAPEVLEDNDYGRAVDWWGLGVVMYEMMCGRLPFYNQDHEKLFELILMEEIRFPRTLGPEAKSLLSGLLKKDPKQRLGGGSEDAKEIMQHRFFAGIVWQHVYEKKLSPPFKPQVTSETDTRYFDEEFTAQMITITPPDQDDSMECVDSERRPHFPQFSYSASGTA
Experiment [5] deals with Serine/threonine-protein kinase N1 (Homo sapiens, UniProt Q16512). Nature of the experiment: Inhibition of recombinant PRK1 assessed as 33Pi incorporation after 60 mins by scintillation counting. The gist of the method: (§4)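 Kinase reaction uses RBER-CHKtide as substrate in HEPES-NaOH pH 7.5 (70 mM) with 3 mM each MgCl2 and MnCl2, orthovanadate, 1.2 mM DTT, PEG and 1 µM [γ-33P]-ATP. Run at 30 °C for 60 min, quenched in 2% H3PO4, saline-washed, scintillation-counted. Residual activity at 10 concentrations (singlicate) gives IC50.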

Experiment [6] concerns HUVEC. Nature of the experiment: Inhibition of VEGF-A induced HUVEC cell sprouting after 24 hrs by angiogenesis assay. It counts as functional, cell-based. The conditions noted are these: Homo sapiens. An outline of the steps:
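HUVEC spheroids (500 cells, formed overnight in hanging drops) embedded in collagen gel. Compound plus VEGF-A (25 ng/mL final) added after 30 min; 37 °C for 24 h, then paraformaldehyde fixation. Mean cumulative sprout length of 10 random spheroids per point; seven concentrations, 10 µM to 10 nM, in singlicate for IC50.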

Experiment [7] concerns the target Serine/threonine-protein kinase PLK1 (Homo sapiens, UniProt P53350). Nature of the experiment: Inhibition of recombinant PLK1 assessed as 33Pi incorporation after 60 mins by scintillation counting. An outline of the steps:
as §4

Experiment [8] relates to A2780. Nature of the experiment: Antiproliferative activity against human cisplatin resistant A2780 cells after 24 hrs by MTT assay. The experiment is classed as functional, cell-based. The gist of the method:
(§5)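 Microplate MTT proliferation read-out, scored against untreated controls; each experiment run in triplicate.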
For orientation: Tetrazolium assays rely on reduction of a dye to a coloured formazan, in cell work by metabolically active cells.

Experiment [9] has as its target Hepatocyte growth factor receptor (Homo sapiens, UniProt P08581). Nature of the experiment: Inhibition of wild type MET assessed as 33Pi incorporation after 60 mins by scintillation counting. An outline of the steps:
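Wild-type MET phosphorylates poly(Ala,Glu,Lys,Tyr) in HEPES-NaOH pH 7.5 (70 mM) with 3 mM MgCl2, 3 mM MnCl2, orthovanadate, 1.2 mM DTT, PEG, 1 µM [γ-33P]-ATP, at 30 °C for 60 min. Stop with 2% H3PO4, wash, scintillation count. IC50 from residual activity at 10 singlicate concentrations.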

Experiment [10] concerns K562. Nature of the experiment: Antiproliferative activity against human K562 cells after 24 hrs by MTT assay. The experiment is classed as functional, cell-based. An outline of the steps:
as §5

Experiment [11] concerns the target ALK tyrosine kinase receptor (Homo sapiens, UniProt Q9UM73). Nature of the experiment: Inhibition of recombinant ALK assessed as 33Pi incorporation after 60 mins by scintillation counting. The gist of the method:
as §1

In experiment [12] the target is Focal adhesion kinase 1 (Homo sapiens, UniProt Q05397). Nature of the experiment: Inhibition of recombinant FAK assessed as 33Pi incorporation after 60 mins by scintillation counting. The gist of the method:
as §1

Experiment [13] deals with A2780. Nature of the experiment: Antiproliferative activity against human A2780 cells after 24 hrs by MTT assay. It counts as functional, cell-based. The gist of the method:
as §5

In experiment [14] the target is Dual specificity mitogen-activated protein kinase kinase 1 (Homo sapiens, UniProt Q02750). Nature of the experiment: Inhibition of wild type MEK1 assessed as 33Pi incorporation after 60 mins by scintillation counting. An outline of the steps:
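ERK2-KR is the substrate for wild-type MEK1 in 70 mM HEPES-NaOH pH 7.5 containing 3 mM MgCl2, 3 mM MnCl2, orthovanadate, 1.2 mM DTT, PEG and 1 µM [γ-33P]-ATP. Reaction runs 60 min at 30 °C and is stopped with 2% H3PO4; incorporated 33Pi is counted after washing. IC50 comes from 10 concentrations tested once each.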

The target of experiment [15] is Aurora kinase B (Homo sapiens, UniProt Q96GD4). Nature of the experiment: Inhibition of recombinant Aurora-b assessed as 33Pi incorporation after 60 mins by scintillation counting. The gist of the method:
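Substrate tetra(LRRWSLG) with recombinant Aurora-B. Buffer is 70 mM HEPES-NaOH pH 7.5, 3 mM MgCl2, 3 mM MnCl2, orthovanadate, 1.2 mM DTT, PEG, with 1 µM [γ-33P]-ATP. After 60 min at 30 °C, 2% H3PO4 stop, NaCl washes, 33Pi counted. IC50 fitted from 10 singlicate concentrations.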

Experiment [16] deals with L5178Y. Nature of the experiment: Antiproliferative activity against mouse L5178Y cells after 24 hrs by MTT assay. The experiment is classed as functional, cell-based. The gist of the method: as §5
Experiment [17] deals with Serine/threonine-protein kinase Nek6 (Homo sapiens, UniProt Q9HC98). Nature of the experiment: Inhibition of recombinant NEK6 assessed as 33Pi incorporation after 60 mins by scintillation counting. The gist of the method:
as §3

In experiment [18] the target is NUAK family SNF1-like kinase 1 (Homo sapiens) (UniProt O60285). Nature of the experiment: (§6) Inhibition of recombinant ARK5 assessed as 33Pi incorporation after 60 mins by scintillation counting. An outline of the steps:
as §4

Experiment [19] addresses Vascular endothelial growth factor receptor 2 (Homo sapiens, UniProt P35968). Nature of the experiment: Inhibition of recombinant VEGF-R2 assessed as 33Pi incorporation after 60 mins by scintillation counting. An outline of the steps:
as §1

For experiment [20], the target named is Serine/threonine-protein kinase Nek2 (Homo sapiens) (UniProt P51955). Nature of the experiment: (§7) Inhibition of recombinant NEK2 assessed as 33Pi incorporation after 60 mins by scintillation counting. The gist of the method: (§8)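 NEK2 reaction on RB-CTF substrate. Contains 70 mM HEPES-NaOH pH 7.5, 3 mM MgCl2/MnCl2, orthovanadate, 1.2 mM DTT, PEG and 1 µM [γ-33P]-ATP. Incubation is 30 °C, 60 min, followed by 2% H3PO4 stop, 0.9% NaCl washes and 33Pi scintillation counting. IC50 from 10 concentrations in singlicate.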

Experiment [21] addresses Proto-oncogene tyrosine-protein kinase Src (Homo sapiens, UniProt P12931). Nature of the experiment: Inhibition of recombinant SRC assessed as 33Pi incorporation after 60 mins by scintillation counting. An outline of the steps: as §1
Experiment [22] addresses Tyrosine-protein kinase receptor UFO (Homo sapiens, UniProt P30530). The experiment is described as §2. The gist of the method: as §1
The target in experiment [23] is NUAK family SNF1-like kinase 1 (Homo sapiens, UniProt O60285). Described as §6. An outline of the steps: as §4
Experiment [24] deals with Serine/threonine-protein kinase Nek2 (Homo sapiens, UniProt P51955). The description is as §7. An outline of the steps: as §8
[25] abbreviates: Homo sapiens, A2780, 24 h, read-out: IC50.
[26] abbreviates: Homo sapiens, K562, 24 h, read-out: IC50.
The mark [27] stands for this setting: Mus musculus, L5178Y, 24 h, read-out: IC50.

Calls of active or inactive are those of the source. No cut-off for these calls is given here. A value given as a limit tells only on which side of the number the result lay.

Aurora kinase B, sequence (Q96GD4 whole entry): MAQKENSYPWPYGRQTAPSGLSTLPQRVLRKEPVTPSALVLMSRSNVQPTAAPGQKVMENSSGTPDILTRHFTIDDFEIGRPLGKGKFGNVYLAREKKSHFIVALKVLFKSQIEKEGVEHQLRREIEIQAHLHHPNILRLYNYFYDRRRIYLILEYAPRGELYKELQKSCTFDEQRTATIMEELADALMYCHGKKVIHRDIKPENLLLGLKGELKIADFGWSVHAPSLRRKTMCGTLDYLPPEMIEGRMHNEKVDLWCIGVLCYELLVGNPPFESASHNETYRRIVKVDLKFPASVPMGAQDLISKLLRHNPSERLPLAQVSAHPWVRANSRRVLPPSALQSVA
Insulin-like growth factor 1 receptor, sequence (P08069 31-736 limits assumed): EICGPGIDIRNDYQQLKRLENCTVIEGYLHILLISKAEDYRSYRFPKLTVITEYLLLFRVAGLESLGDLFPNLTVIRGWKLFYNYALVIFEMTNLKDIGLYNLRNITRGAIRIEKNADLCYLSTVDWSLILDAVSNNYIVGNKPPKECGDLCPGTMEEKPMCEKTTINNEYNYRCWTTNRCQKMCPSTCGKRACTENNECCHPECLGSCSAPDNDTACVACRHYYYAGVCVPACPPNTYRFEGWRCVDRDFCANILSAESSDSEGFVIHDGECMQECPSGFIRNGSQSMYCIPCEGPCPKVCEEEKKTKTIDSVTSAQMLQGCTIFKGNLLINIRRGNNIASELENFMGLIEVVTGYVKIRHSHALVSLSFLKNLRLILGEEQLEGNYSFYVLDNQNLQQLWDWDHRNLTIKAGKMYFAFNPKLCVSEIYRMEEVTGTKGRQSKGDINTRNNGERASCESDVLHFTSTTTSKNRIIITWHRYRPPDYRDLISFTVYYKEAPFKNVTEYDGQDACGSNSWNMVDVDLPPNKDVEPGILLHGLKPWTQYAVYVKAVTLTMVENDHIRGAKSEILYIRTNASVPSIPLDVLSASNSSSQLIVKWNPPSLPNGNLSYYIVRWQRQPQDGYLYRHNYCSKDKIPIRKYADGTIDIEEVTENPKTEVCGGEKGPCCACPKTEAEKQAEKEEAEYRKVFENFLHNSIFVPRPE
Insulin-like growth factor 1 receptor, sequence (P08069 741-1367 limits assumed): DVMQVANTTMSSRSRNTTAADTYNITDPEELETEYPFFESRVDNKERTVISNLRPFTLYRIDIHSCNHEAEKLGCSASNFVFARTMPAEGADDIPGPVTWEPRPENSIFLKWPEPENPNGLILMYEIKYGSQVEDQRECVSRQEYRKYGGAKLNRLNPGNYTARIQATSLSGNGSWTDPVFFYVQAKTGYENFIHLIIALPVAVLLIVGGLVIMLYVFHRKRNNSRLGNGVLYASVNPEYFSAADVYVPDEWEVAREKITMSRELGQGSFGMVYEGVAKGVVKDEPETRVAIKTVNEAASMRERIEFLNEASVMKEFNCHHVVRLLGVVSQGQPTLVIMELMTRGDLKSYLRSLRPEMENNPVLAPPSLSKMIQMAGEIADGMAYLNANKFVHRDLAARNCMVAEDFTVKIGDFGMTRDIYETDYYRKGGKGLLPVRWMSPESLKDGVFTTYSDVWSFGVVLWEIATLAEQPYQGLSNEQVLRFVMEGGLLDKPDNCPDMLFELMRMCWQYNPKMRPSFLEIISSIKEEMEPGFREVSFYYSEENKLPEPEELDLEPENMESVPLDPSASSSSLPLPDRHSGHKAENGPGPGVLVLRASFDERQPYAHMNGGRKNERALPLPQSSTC
Proto-oncogene tyrosine-protein kinase Src, sequence (P12931 2-536 limits assumed): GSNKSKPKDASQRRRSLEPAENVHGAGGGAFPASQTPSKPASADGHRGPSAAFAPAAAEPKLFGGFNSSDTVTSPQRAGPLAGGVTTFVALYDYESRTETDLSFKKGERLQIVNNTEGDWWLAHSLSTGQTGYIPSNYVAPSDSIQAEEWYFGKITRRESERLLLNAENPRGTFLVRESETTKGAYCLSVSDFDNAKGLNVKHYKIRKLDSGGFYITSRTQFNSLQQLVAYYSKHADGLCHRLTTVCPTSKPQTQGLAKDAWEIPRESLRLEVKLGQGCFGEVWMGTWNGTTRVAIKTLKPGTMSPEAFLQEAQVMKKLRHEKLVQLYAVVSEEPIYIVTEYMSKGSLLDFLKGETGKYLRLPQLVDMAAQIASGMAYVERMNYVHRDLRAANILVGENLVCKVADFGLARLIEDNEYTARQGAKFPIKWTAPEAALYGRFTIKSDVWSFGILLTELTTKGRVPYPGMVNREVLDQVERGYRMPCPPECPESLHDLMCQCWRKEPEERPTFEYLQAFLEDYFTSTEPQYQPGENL
Hepatocyte growth factor receptor, sequence (P08581 whole entry): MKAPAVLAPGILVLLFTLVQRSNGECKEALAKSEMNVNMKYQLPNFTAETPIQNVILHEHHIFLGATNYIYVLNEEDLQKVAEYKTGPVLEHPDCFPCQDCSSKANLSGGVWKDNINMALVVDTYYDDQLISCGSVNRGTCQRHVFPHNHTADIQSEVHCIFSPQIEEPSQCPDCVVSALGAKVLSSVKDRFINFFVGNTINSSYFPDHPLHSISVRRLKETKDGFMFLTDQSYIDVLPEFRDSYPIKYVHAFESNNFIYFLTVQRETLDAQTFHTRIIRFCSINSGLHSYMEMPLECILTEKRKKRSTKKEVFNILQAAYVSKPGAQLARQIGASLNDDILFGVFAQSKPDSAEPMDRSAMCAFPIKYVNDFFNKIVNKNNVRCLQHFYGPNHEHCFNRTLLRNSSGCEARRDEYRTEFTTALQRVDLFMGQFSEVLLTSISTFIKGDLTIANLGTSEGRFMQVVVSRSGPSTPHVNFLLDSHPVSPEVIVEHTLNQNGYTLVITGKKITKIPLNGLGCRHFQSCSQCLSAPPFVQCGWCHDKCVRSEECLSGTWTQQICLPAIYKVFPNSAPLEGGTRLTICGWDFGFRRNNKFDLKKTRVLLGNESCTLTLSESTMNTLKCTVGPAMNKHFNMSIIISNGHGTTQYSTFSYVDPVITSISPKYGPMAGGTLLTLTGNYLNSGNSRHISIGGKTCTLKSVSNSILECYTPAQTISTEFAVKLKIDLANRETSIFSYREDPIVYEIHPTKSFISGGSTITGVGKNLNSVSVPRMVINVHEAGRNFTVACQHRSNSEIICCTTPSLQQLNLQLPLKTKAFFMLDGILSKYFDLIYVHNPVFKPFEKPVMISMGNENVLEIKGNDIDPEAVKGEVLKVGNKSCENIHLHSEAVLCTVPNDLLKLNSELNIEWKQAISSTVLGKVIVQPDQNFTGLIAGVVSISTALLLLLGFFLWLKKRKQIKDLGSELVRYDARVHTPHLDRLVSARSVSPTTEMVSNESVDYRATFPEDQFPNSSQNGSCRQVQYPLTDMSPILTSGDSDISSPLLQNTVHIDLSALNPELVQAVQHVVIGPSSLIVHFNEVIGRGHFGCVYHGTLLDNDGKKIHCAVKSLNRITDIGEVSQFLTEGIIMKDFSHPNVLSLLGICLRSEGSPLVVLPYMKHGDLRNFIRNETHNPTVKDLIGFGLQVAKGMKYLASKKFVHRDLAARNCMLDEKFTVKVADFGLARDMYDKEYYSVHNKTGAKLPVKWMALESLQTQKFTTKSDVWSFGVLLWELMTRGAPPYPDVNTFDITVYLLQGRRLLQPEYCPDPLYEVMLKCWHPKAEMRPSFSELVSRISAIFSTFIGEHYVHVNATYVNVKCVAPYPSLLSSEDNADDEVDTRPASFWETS
Serine/threonine-protein kinase Nek6, sequence (Q9HC98 whole entry): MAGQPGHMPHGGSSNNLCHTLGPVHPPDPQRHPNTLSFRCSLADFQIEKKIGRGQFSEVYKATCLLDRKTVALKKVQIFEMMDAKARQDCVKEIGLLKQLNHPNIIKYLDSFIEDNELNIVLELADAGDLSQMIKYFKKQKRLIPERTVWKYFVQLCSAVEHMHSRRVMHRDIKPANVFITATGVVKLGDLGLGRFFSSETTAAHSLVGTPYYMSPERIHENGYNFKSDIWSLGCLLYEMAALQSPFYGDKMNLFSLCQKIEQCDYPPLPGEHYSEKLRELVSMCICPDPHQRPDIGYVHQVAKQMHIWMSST
Dual specificity mitogen-activated protein kinase kinase 1, sequence (Q02750 whole entry): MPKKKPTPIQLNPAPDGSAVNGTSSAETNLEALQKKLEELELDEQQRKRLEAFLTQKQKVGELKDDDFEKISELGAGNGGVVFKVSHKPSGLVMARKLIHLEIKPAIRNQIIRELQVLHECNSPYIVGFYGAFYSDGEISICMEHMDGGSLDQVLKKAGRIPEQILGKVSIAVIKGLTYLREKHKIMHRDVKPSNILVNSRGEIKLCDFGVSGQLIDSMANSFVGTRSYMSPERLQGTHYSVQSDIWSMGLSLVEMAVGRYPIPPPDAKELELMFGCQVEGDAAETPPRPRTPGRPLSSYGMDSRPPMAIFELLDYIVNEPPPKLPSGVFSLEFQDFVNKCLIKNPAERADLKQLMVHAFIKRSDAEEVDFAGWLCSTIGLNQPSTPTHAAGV

For `C=C[C@]1(C)C=C2[C@@H](O)[C@@H]3OC(=O)[C@@]4(C)CC[C@H]5C[C@]5([C@@H]34)[C@@]2(O)C(=O)C1` [MYROCIN D], the inhibition result in experiment [1], in experiment [2], in experiment [3], in experiment [4], in experiment [5] and in experiment [7] was “inactive” in each case. The inhibition result in experiment [9], in experiment [11], in [12], in [14], in experiment [15] and in [17] was “inactive” throughout. For the same molecule, the inhibition result in [18], in experiment [19], in [20] and in experiment [21] was “inactive” throughout. Also, the IC50 in experiment [6] was 2.6 µM; in experiment [8] (setting [25]) it was 66 µM; in [10] (setting [26]), 50.3 µM; in experiment [13] (setting [25]), 41.3 µM; in experiment [16] (setting [27]) it was 2.05 µM.

In turn, `CCN(CC)CCNC(=O)c1c(C)[nH]c(/C=C2\C(=O)Nc3ccc(F)cc32)c1C` [SUNITINIB] showed an IC50 in [6] of 0.12 µM.

For `C=Cc1c(C)cc(O)c2c1[C@H](O)[C@@H](O)[C@H]1[C@]23C[C@H]3CC[C@@]1(C)C(=O)OC` [ARTHRININ D], the IC50 entry in experiment [8] (a2780), in experiment [10] (k562), in [13] (a2780) and in experiment [16] (l5178y) was “Not Active” each time.

As to `C=Cc1c(C)cc2c(c1O)[C@]13C[C@H]1CC[C@@]1(C)C(=O)O[C@H]([C@H]2O)[C@@H]31` [ARTHRININ B], the IC50 entry in experiment [8] (a2780), in experiment [10] (k562), in experiment [13] (a2780) and in [16] (l5178y) was “Not Active” in each case.

As to `C/C=C1\NC(=O)[C@H](Cc2ccccc2)NC(=O)[C@@H](C(C)C)NC(=O)[C@@H]([C@H](C)CC)NC(=O)[C@H](NC(=O)[C@H](NC(=O)[C@H](CCCN)NC(=O)[C@H]2CCCN2C(=O)[C@H](NC(=O)[C@@H](NC(=O)[C@@H](NC(=O)[C@H](NC(=O)CCCC(C)C)C(C)C)[C@@H](C)O)C(C)C)C(C)C)[C@H](C)CC)[C@H](C)OC(=O)[C@H](C(C)C)NC1=O` [KAHALALIDE F], the IC50 in experiment [16] (setting [27]) came out at 4.3 µM.

`Cc1cc(O)c2c(c1)[C@H](O)[C@H]1OC(=O)[C@]3(C)CC[C@@H]4C[C@@]24[C@H]13` [ARTHRININ C]: the IC50 result in experiment [8] (a2780), in [10] (k562), in [13] (a2780) and in experiment [16] (l5178y) was “Not Active” in each case.

As for `C=Cc1c(C)cc(O)c2c1[C@H](O)[C@H]1OC(=O)[C@]3(C)CC[C@@H]4C[C@@]24[C@H]13` [ARTHRININ A], the IC50 result in [8] (a2780), in [10] (k562), in experiment [13] (a2780) and in experiment [16] (l5178y) was “Not Active” throughout.

For `C=C[C@@]1(C)C=C2C(=O)C(O)=C3[C@](C)(C(=O)O)CC[C@@H]4C[C@]34[C@]2(O)C(=O)C1` [MYROCIN A], the inhibition entry in experiment [1], in experiment [2], in experiment [3], in experiment [4], in experiment [5] and in experiment [7] was “inactive” throughout. Further, the inhibition entry in [9], in [11], in experiment [12], in [14], in experiment [15] and in experiment [17] was “inactive” each time. The inhibition result in experiment [18], in experiment [19], in [20] and in experiment [21] was “inactive” throughout. The IC50 in [6] is 3.7 µM; in experiment [8] (setting [25]), 155 µM; in experiment [10] (setting [26]), 42 µM; in experiment [13] (setting [25]) it was 28.2 µM; in experiment [16] (setting [27]), 2.74 µM.

For `Cc1cc(O)cc2oc3cc(O)cc(O)c3c(=O)c12` [NORLICHEXANTHONE], the IC50 in [1] is 33.3 µM; in [22] it was above 100 µM; in experiment [3], 0.3 µM; in experiment [4], above 100 µM; in experiment [5], 54.9 µM; in experiment [7], 75.7 µM. The half-maximal inhibitory concentration (IC50) is 74 µM in [8] (setting [25]); above 100 µM in [9]; 254 µM in experiment [10] (setting [26]); 41.3 µM in [11]; above 100 µM in [12]; 68.2 µM in experiment [13] (setting [25]). The IC50 in [14] is above 100 µM; in experiment [15], 3 µM; in [16] (setting [27]) it was 1.16 µM; in experiment [17] it was above 100 µM; in experiment [23], 33 µM; in experiment [19] it was 11.7 µM. Also, the values for the IC50 in experiment [24] and in [21] were above 100 µM and 35 µM, respectively.

As usually defined, the IC50 is the concentration that inhibits the measured activity by half.
